Data on six compounds can be found in ChEMBL document CHEMBL1132144, “Synthesis of 9-O-substituted derivatives of 9-hydroxy-5, 6-dimethyl-6H-pyrido[4,3-b]carbazole-1-carboxylic acid (2-(dimethylamino)ethyl)amide and their 10- and 11-methyl analogues with improved antitumor activity” (J Med Chem, 1999).

pIC50: −log10 of the molar value.

Assay [1] deals with Mus musculus. As to the kind of experiment: Percent median survival time of mice injected with P388 leukemia, at a intravenous compound dose of 320 mg/kg.
Assay [2] relates to Mus musculus. In words: Long-term survivors among 14 mice infected with P388 leukemia, scored on day 60 at 320 mg/kg dose on day 1. Type of assay: functional. The procedure, abridged:
(§1)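 B6D2F1 mice in groups of 6–7 were inoculated ip on day 0 with 10^6 P388 cells. Dihydrochloride salts were dissolved in water and given iv on day 1 or on days 1, 5 and 9. Doses ranged from a low nontoxic dose to a toxic one. Long-term survivors were counted at day 60.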

Assay [3] concerns L1210. As to the kind of experiment: Inhibition of murine L1210 leukemia cell proliferation measured by the MTT assay. In kind it is functional, cell-based. The settings on record: Mus musculus. The procedure, abridged: (§2)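 Murine L1210 leukemia and B16 melanoma cells were grown in RPMI 1640 with 10% fetal calf serum, 2 mM L-glutamine, penicillin/streptomycin and 10 mM HEPES (pH 7.4). Cells were exposed to nine serial drug dilutions in triplicate for about four doubling times (L1210 48 h, B16 96 h), then read by microculture tetrazolium (MTT) assay. IC50 is the concentration halving optical density versus untreated controls, averaged over ≥2 independent experiments.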
(Formazan colour is commonly taken as a measure of viable cells.)

Assay [4] deals with Mus musculus. As to the kind of experiment: Percent median survival time of mice injected with B16 melanoma, at a intraperitoneal compound dose of 20-40 mg/kg.
Assay [5] concerns Mus musculus. As to the kind of experiment: Percent median survival time of mice injected with P388 leukemia, at a subcutaneous compound dose of 160 mg/kg. Type of assay: functional.
For assay [6], the species on record is Mus musculus. In words: Long-term survivors among 14 mice infected with B16 melanoma, scored on day 90 at optimal dose on days 1-9.
The test system of assay [7] is B16. As to the kind of experiment: Inhibition of murine B16 melanoma cell proliferation measured by the MTT assay. The settings on record: Mus musculus. In kind it is functional, cell-based. An outline of the steps:
as §2

The subject of assay [8] is Mus musculus. As to the kind of experiment: Percent median survival time of mice injected with B16 melanoma, at a intraperitoneal compound dose of 80 mg/kg.
Assay [9] relates to Mus musculus. In words: Long-term survivors among 7 mice infected with B16 melanoma, scored on day 90 at 80 mg/kg dose.
The test system of assay [10] is Mus musculus. As to the kind of experiment: Percent median survival time of mice intraperitoneally injected with P388 leukemia was determined from tested at 160 mg/kg at day1,5,9 dose to that of control. In kind it is functional. The settings on record: route intraperitoneal. An outline of the steps:
(§3)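 P388 leukemia in B6D2F1 mice (groups of 6–7), 10^6 cells inoculated ip on day 0. Dihydrochloride salts were dissolved in water and given iv on day 1 or on days 1, 5, 9. Three doses were tested, then five if active. %T/C = median survival treated/control × 100, reported at the optimal dose (no toxic death, weight loss <20%), from one or two representative experiments.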

The test system of assay [11] is Mus musculus. In words: Percent median survival time of mice intraperitoneally injected with P388 leukemia was determined from tested at 320 mg/kg at day1 dose to that of control. In kind it is functional. Conditions: route intraperitoneal. An outline of the steps: as §3
Assay [12] has as its system Mus musculus. As to the kind of experiment: Long-term survivors among 6 mice infected with P388 leukemia, scored on day 60 at 160 mg/kg dose. In kind it is functional. The procedure, abridged: as §1
The subject of assay [13] is Mus musculus. In words: Long-term survivors among 6 mice infected with P388 leukemia, scored on day 60 at 320 mg/kg dose. In kind it is functional. The procedure, abridged: as §1
For assay [14], the system named is Mus musculus. As to the kind of experiment: Percent median survival time of mice injected with B16 melanoma, at a intraperitoneal compound dose of 20 mg/kg.
The test system of assay [15] is Mus musculus. As to the kind of experiment: Long-term survivors among 6 mice infected with P388 leukemia, scored on day 60 at 5 mg/kg dose on day 1. Type of assay: functional. The procedure, abridged:
as §1

Assay [16] has as its system Mus musculus. In words: Long-term survivors among 6 mice infected with B16 melanoma, scored on day 90 at 102 mg/kg dose on day 1. In kind it is functional.
Assay [17] relates to Mus musculus. As to the kind of experiment: Percent median survival time of mice injected with P388 leukemia, at a subcutaneous compound dose of 5 mg/kg on day 1. Type of assay: functional.
Assay [18] deals with Mus musculus. In words: Percent median survival time of mice injected with P388 leukemia, at a subcutaneous compound dose of 5 mg/kg on day 1, 5, 9. Type of assay: functional.
Assay [19] concerns Mus musculus. In words: Long-term survivors among 7 mice infected with B16 melanoma, scored on day 90 at 40 mg/kg dose on day 1. Type of assay: functional.
For assay [20], the system named is Mus musculus. In words: Percent median survival time of mice injected with P388 leukemia, at a subcutaneous compound dose of 20 mg/kg. Type of assay: functional.
The subject of assay [21] is Mus musculus. As to the kind of experiment: Percent median survival time of mice injected with P388 leukemia, at a intravenous compound dose of 40 mg/kg.
In assay [22] the test system is Mus musculus. As to the kind of experiment: Percent median survival time of mice injected with B16 melanoma, at a intraperitoneal compound dose of 1.25 mg/kg.
Assay [23] relates to Mus musculus. As to the kind of experiment: Long-term survivors among 7 mice infected with P388 leukemia, scored on day 60 at 40 mg/kg dose on day 1. In kind it is functional. An outline of the steps:
(§4)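 B6D2F1 mice in groups of 6–7 received 10^6 P388 cells ip on day 0. Dihydrochloride salts dissolved in water were injected iv on day 1 or on days 1, 5 and 9, at three doses and then five. Read-outs were % T/C (median survival treated/control × 100) and long-term survivors on day 60, both at the optimal dose (no toxic death, weight loss <20%).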

Assay [24] concerns Mus musculus. In words: Long-term survivors among 7 mice infected with B16 melanoma, scored on day 90 at 240 mg/kg dose on day 1. In kind it is functional.
The test system of assay [25] is Mus musculus. In words: Percent median survival time of mice injected with P388 leukemia, at a subcutaneous compound dose of 240 mg/kg. Type of assay: functional.
The test system of assay [26] is Mus musculus. In words: Long-term survivors among 7 mice infected with P388 leukemia, scored on day 60 at 240 mg/kg dose on day 1. In kind it is functional. An outline of the steps:
as §4

In assay [27] the test system is Mus musculus. As to the kind of experiment: Percent median survival time of mice injected with B16 melanoma, at a intraperitoneal compound dose of 2.5 mg/kg.
The subject of assay [28] is Mus musculus. In words: Long-term survivors among 10 mice infected with P388 leukemia, scored on day 60 at 10 mg/kg dose. In kind it is functional.
Assay [29] relates to Mus musculus. As to the kind of experiment: Long-term survivors among 10 mice infected with P388 leukemia, scored on day 60 at 20 mg/kg dose. Type of assay: functional.
Assay [30] has as its system Mus musculus. As to the kind of experiment: Percent median survival time of mice injected with P388 leukemia, at a subcutaneous compound dose of 10 mg/kg. Type of assay: functional.

Broadly, the T/C is the ratio of treated to control. One may read the pIC50 as −log10 of the IC50, conventionally taken in molar units. Low values mean a high IC50, high ones a low IC50.

As for `Cc1c2ccnc(C(=O)NCCN(C)C)c2cc2c3cc(OC(=O)CC(C)(C)CC(=O)O)ccc3n(C)c12`, the T/C is listed as greater than 600% in [1], greater than 466% in assay [4] and 404% in [5]. Besides, the LTS in [2] was determined as 4; in [6], 5. The pIC50 in assay [3] was 8.57; in assay [7], 8.43.

In the case of `Cc1c2ccnc(C(=O)NCCN(C)C)c2cc2c3cc(OP(=O)(O)OCc4ccccc4)ccc3n(C)c12`, the T/C was determined as 144% in assay [8], 111% in assay [10] and 142% in [11]. The negative-log IC50 (pIC50) was 5.40 in assay [3] and 6.29 in assay [7]. The LTS in assay [9], in [12] and in assay [13] was 0 in each case.

Take `Cc1c2ccnc(C(=O)NCCN(C)C)c2cc2c3cc(OC(=O)N4CCN(C(c5ccccc5)c5ccccc5)CC4)ccc3n(C)c12`: the T/C in assay [14] came to 102%; in assay [17], 102%; in [18], 94%. Also, the LTS in assay [15] and in assay [16] was 0 in each case. Also, the negative logarithm of the IC50 (pIC50) was 6.79 in [3] and 6.23 in [7].

As to `Cc1c(OC(=O)CCCCC(=O)O)ccc2c1c1cc3c(C(=O)NCCN(C)C)nccc3c(C)c1n2C`, the LTS in assay [19] and in assay [23] was 0 in each case. The results for the pIC50 in [3] and in assay [7] were 7.61 and 8.19, respectively. For the same compound, the T/C in assay [20] is greater than 600%; in [21], 300%; in assay [22], 127%.

`Cc1c2ccnc(C(=O)NCCN(C)C)c2cc2c3cc(OC(=O)NCCCC(=O)O)ccc3n(C)c12`: the values for the T/C in assay [8], in assay [5] and in assay [25] were 139%, 109% and 111%, respectively. Besides, the LTS in assay [24] and in [26] was 0 each time. Also, the pIC50 in assay [3] was 6.28; in assay [7], 7.34.

Consider `COc1cccc2c1C(=O)c1c(O)c3c(c(O)c1C2=O)C[C@@](O)(C(=O)CO)C[C@@H]3O[C@H]1C[C@H](N)[C@H](O)[C@H](C)O1` [DOXORUBICIN], for which the T/C in assay [27] was 456%; in assay [30], 332%; in [20], 258%. Also, the LTS was 4 in [28] and 2 in [29]. Moreover, the pIC50 in assay [3] was 7.46; in assay [7] it was 8.12.
